Test results published in ChEMBL document CHEMBL3414433, “Discovery and profiling of a selective and efficacious Syk inhibitor” (J Med Chem, 2015).
Activity calls are given as the source filed them. No cut-off for these calls is given here.

Legend:
[1] = target: T1, Tyrosine-protein kinase SYK (Homo sapiens, UniProt P43405); assay: Inhibition of Syk in anti-igM stimulated human Ramos B cells assessed as phospho-BLNK level preincubated for 30 mins followed by anti-IgM stimulation measured after 15 mins by flow cytometric analysis; format: cell-based
[2] = target: T1, Tyrosine-protein kinase SYK; assay: Inhibition of Syk in anti-CD32 stimulated CD14+ human monocytes assessed as phospho-SLP76 level preincubated for 30 mins followed by anti-CD32 stimulation measured after 5 mins by flow cytometric analysis
[3] = Clearance in Sprague-Dawley rat at 1 mg/kg, iv and 3 mg/kg, po administered as cassette dosing; format: ADME, organism-based; settings: in vivo
Summary of the method: (§1)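 Rat PK: i.v. 1 mg/kg in NMP/PEG200 (3:7); p.o. 3 mg/kg in CMC/water/Tween (0.5:99:0.5). Exposure values dose normalized.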

Rattus norvegicus [4] = assay: Dose normalized AUC in Sprague-Dawley rat at 3 mg/kg, po administered as cassette dosing; format: ADME, organism-based; set-up: dose 3 mg/kg, route oral; settings: in vivo; summary of the method: as §1
[5] = Oral bioavailability in Sprague-Dawley rat at 3 mg/kg administered as cassette dosing; format: ADME, organism-based; settings: in vivo
Summary of the method: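 Rats were dosed i.v. at 1 mg/kg in NMP/PEG200 (3:7) and p.o. at 3 mg/kg in CMC/water/Tween (0.5:99:0.5). PK parameters were derived from blood concentration–time curves for both routes.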

Canis familiaris [6] = assay: Dose normalized AUC in Beagle dog at 0.1 mg/kg, iv; format: ADME, organism-based, Canis lupus familiaris; set-up: dose 0.1 mg/kg, route intravenous; settings: in vivo
Summary of the method: (§2)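 One-in-one dosing in Beagle dogs: i.v. 0.1 mg/kg in NMP/PEG200 (3:7); p.o. 0.3 mg/kg in MC/water (0.5:99.5). Exposure values dose normalized.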

Canis familiaris [7] = assay: Dose normalized AUC in Beagle dog at 0.3 mg/kg, po; format: ADME, organism-based, Canis lupus familiaris; set-up: dose 0.3 mg/kg, route oral; settings: in vivo; summary of the method: as §2
[8] = Oral bioavailability in Beagle dog at 0.3 mg/kg; format: ADME, organism-based, Canis lupus familiaris; settings: in vivo
Summary of the method: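 Beagle dogs dosed one-in-one. The i.v. dose was 0.1 mg/kg in NMP/PEG200 (3:7), and the p.o. dose was 0.3 mg/kg in MC/water (0.5:99.5). Blood levels were followed after each route.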

[9] = target: Interleukin-1 receptor-associated kinase 1 (Homo sapiens, UniProt P51617); assay: Competitive binding affinity to human IRAK1
[10] = target: Tyrosine-protein kinase JAK2 (Homo sapiens, UniProt O60674); assay: Competitive binding affinity to human JAK2
[11] = target: T2, Mitogen-activated protein kinase kinase kinase 2 (Homo sapiens, UniProt Q9Y2U5); assay: Competitive binding affinity to human MAP3K2
T2 sequence (Q9Y2U5 whole entry): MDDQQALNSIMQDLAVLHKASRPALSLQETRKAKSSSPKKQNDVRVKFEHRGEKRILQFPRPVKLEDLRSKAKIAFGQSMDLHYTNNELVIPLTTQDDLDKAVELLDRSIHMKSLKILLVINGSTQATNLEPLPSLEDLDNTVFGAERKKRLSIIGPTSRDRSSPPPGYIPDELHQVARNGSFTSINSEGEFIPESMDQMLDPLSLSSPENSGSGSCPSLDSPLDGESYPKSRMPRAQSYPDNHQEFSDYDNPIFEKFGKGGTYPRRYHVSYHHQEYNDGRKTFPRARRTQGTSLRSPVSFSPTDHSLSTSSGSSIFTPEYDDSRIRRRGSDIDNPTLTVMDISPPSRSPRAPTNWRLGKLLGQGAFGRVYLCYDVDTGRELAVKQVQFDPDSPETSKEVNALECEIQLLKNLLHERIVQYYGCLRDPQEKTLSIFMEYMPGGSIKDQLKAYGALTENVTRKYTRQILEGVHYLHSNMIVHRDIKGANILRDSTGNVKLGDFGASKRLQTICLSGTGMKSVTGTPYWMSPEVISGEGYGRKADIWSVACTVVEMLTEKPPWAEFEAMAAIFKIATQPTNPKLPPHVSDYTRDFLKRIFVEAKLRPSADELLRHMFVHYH

Rattus norvegicus [12] = assay: In vivo inhibition of Syk in Lewis rat assessed as reduction in FcgR-induced SLP76 phosphorylation in peripheral blood monocytes at 22 mg/kg, po measured after 24 hrs relative to vehicle-treated control; format: functional
Summary of the method: (§3)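 Single oral dose of 22 mg/kg to Lewis rats; blood sampled at 2, 4 and 24 h after dosing for compound level and ex vivo FcγR-induced phospho-SLP76 in peripheral blood monocytes.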

[13] = Drug uptake in Lewis rat blood at 22 mg/kg, po measured after 2 hrs; format: ADME, organism-based; set-up: dose 22 mg/kg, route oral; settings: read-out: Drug uptake; summary of the method: as §3
[14] = Drug uptake in Lewis rat blood at 22 mg/kg, po measured after 4 hrs; format: ADME, organism-based; set-up: dose 22 mg/kg, route oral; settings: read-out: Drug uptake; summary of the method: as §3
[15] = Drug uptake in Lewis rat blood at 22 mg/kg, po measured after 24 hrs; format: ADME, organism-based; set-up: dose 22 mg/kg, route oral; settings: read-out: Drug uptake; summary of the method: as §3
Rattus norvegicus [16] = assay: Increase in body weight gain in Lewis rat collagen-induced arthritis model at 3 to 30 mg/kg, po qd administered on day 15 post immunization measured up to day 28; format: functional, organism-based
Summary of the method: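 Lewis rats with collagen-induced arthritis, randomized once joints swelled and given 3, 10 or 30 mg/kg p.o. once daily from day 15 to 28; animals weighed regularly throughout, compared against vehicle-treated rats.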

Rattus norvegicus [17] = assay: Antiarthritic activity in Lewis rat collagen-induced arthritis model assessed as reduction of proteoglycan loss in hind paw at 3 to 30 mg/kg, po qd administered on day 15 post immunization measured after day 28 by Giemsa/safranin O staining-based assay; format: functional, organism-based
Summary of the method: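 Female Lewis rats (140−160 g), arthritis induced by porcine collagen immunization (day 0) and boost (day 7); rats with swollen joints randomized, dosed orally once daily from day 15 to day 28. Hind paws taken on day 28, fixed in 10% buffered formalin for 48 h, decalcified over 16 days, paraffin-embedded; 3 μm sections stained with Giemsa and safranin O and scored.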

[18] = Drug uptake in blood of Lewis rat collagen-induced arthritis model at 10 mg/kg, po qd administered on day 15 post immunization measured at 4 hrs on day 18; format: ADME, organism-based; set-up: dose 10 mg/kg, route oral; settings: read-out: Drug uptake
Summary of the method: (§4)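 Collagen-arthritic Lewis rats given 3, 10 or 30 mg/kg p.o. once daily from day 15; blood levels measured on day 18 (third day of treatment) at 4, 8 and 24 h after dosing.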

[19] = Drug uptake in blood of Lewis rat collagen-induced arthritis model at 3 mg/kg, po qd administered on day 15 post immunization measured at 24 hrs on day 18; format: ADME, organism-based; set-up: dose 3 mg/kg, route oral; settings: read-out: Drug uptake; summary of the method: as §4
[20] = Drug uptake in blood of Lewis rat collagen-induced arthritis model at 10 mg/kg, po qd administered on day 15 post immunization measured at 24 hrs on day 18; format: ADME, organism-based; set-up: dose 10 mg/kg, route oral; settings: read-out: Drug uptake; summary of the method: as §4
Rattus norvegicus [21] = assay: In vivo inhibition of Syk in Lewis rat assessed as reduction in FcgR-induced SLP76 phosphorylation in peripheral blood monocytes at 3 to 30 mg/kg, po measured after 2 to 24 hrs; format: functional, organism-based; set-up: route oral
Rattus norvegicus [22] = organism: Rattus norvegicus; assay: Hepatotoxicity in rat assessed as bile plugs measured for 4 weeks by GLP study; format: toxicity, organism-based; settings: in vivo, 672 h
Rattus norvegicus [23] = organism: Rattus norvegicus; assay: Hepatotoxicity in rat assessed as portal inflammation measured for 4 weeks by GLP study; format: toxicity, organism-based; settings: in vivo, 672 h
Canis familiaris [24] = organism: Canis familiaris; assay: Hepatotoxicity in dog assessed as single necrosis of hepatocytes measured for 4 weeks by GLP study; format: toxicity, organism-based, Canis lupus familiaris, Hepatocyte; settings: 672 h
Canis familiaris [25] = organism: Canis familiaris; assay: Hepatotoxicity in dog assessed as portal inflammation measured for 4 weeks by GLP study; format: toxicity, organism-based, Canis lupus familiaris; settings: in vivo, 672 h
[26] = Drug metabolism in liver microsomes (unknown origin); format: ADME
Rattus norvegicus [27] = organism: Rattus norvegicus; assay: Drug metabolism in rat; format: ADME, organism-based; settings: in vivo

Tyrosine-protein kinase JAK2, sequence (O60674 whole entry): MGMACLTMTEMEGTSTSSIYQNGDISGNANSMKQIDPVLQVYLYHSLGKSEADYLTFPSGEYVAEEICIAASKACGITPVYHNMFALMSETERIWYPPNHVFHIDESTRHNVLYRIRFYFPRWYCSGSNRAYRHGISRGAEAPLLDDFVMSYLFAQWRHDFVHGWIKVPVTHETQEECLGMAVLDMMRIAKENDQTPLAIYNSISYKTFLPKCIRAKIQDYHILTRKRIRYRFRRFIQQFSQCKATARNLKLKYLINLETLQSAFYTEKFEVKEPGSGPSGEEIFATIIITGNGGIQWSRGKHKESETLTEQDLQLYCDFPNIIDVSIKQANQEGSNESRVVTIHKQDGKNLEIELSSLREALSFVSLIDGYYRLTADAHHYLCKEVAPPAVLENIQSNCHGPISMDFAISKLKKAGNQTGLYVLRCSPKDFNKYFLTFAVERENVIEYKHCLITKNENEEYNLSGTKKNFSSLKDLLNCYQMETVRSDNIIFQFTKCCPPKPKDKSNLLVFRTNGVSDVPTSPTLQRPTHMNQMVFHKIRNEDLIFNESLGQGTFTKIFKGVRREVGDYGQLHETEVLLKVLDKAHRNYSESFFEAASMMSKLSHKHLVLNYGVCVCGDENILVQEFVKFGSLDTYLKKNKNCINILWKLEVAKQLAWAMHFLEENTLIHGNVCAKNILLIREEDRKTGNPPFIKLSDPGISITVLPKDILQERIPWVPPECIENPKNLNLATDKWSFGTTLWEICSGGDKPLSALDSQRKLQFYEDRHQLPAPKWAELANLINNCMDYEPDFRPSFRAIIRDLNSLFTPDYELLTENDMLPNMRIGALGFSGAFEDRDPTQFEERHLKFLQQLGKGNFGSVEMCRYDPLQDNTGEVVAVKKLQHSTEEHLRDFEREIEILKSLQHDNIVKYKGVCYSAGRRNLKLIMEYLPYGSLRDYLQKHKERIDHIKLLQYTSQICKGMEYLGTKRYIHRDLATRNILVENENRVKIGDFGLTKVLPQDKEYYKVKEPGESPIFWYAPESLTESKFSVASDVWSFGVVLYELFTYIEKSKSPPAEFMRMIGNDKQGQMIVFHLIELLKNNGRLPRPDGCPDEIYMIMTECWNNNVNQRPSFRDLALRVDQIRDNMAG
Interleukin-1 receptor-associated kinase 1, sequence (P51617 whole entry): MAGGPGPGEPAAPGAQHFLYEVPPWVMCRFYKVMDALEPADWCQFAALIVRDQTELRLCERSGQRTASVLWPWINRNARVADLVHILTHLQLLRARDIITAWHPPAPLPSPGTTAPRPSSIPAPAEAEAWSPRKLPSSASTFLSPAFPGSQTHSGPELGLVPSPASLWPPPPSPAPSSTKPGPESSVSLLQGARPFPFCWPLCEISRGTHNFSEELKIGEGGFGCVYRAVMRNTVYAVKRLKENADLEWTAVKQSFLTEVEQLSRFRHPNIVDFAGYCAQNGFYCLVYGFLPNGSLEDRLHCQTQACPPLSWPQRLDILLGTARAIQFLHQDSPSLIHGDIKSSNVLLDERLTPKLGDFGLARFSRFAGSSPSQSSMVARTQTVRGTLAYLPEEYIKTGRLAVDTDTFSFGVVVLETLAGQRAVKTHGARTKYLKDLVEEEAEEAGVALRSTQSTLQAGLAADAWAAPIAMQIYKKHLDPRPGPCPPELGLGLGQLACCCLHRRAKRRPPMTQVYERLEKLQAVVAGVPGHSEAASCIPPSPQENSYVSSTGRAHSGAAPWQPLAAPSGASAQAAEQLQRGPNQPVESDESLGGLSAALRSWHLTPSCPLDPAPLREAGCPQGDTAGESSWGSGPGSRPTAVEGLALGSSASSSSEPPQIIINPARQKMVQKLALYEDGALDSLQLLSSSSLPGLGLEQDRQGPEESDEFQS

IC50 [1]: 99 nM
IC50 [2]: 367 nM
clearance [3]: 31 mL/min/kg
AUC/dose (Rattus norvegicus [4]): 877 nM·h
bioavailability [5]: 60%
AUC/dose (Canis familiaris [6]): 3414 nM·h
AUC/dose (Canis familiaris [7]): 1836 nM·h
bioavailability [8]: 54%
Kd [9]: 67 nM
Kd [10]: 53 nM
Kd [11]: 140 nM
concentration at 2 h [13]: 900 nM
concentration at 4 h [14]: 1100 nM
concentration at 24 h [15]: 300 nM
concentration at 4 h [18]: 866 nM
concentration at 24 h [19]: 35 nM
concentration at 24 h [20]: 156 nM
IC50 (Rattus norvegicus [21]): 189 nM
Drug metabolism [26]: metabolite_notdetected
Drug metabolism (Rattus norvegicus [27]): metabolite_notdetected
SMILES: NC(=O)c1nnc(N[C@@H]2CCCC[C@@H]2N)nc1Nc1cccc2cc[nH]c12
inhibition in vivo at 22 mg/kg (Rattus norvegicus [12]): 45%
Activity (Rattus norvegicus [16]): Active
Activity (Rattus norvegicus [17]): Active
Activity (Rattus norvegicus [22]): Toxic
Activity (Rattus norvegicus [23]): Toxic
Activity (Canis familiaris [24]): Toxic
Activity (Canis familiaris [25]): Toxic
